Data from ChEMBL document CHEMBL1121804, “Cognition-activating properties of 3-(Aryloxy)pyridines” (J Med Chem, 1981).

Tests used:
Mus musculus [1] = assay: Retention for passive avoidance learning in mice at dose 20 mg/kg; assay type: functional, organism-based; parameters: dose 20 mg/kg
Procedure, shortened: (§1)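 Naive male CF-1 mice (19–21 g at shipment), 20 per dose, each used once. Dosed i.p. as an aqueous solution or methocel suspension 1 h before footshock training, with a saline group run in parallel. At the test, mice were placed on an outside shelf; entering the box within 60 s counted as no retention. Values are percent retention. A day was discarded unless controls scored 65–75%.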

Mus musculus [2] = assay: Retention for passive avoidance learning in mice at dose 80 mg/kg; assay type: functional, organism-based; parameters: dose 80 mg/kg; procedure, shortened: as §1
Mus musculus [3] = assay: Retention for passive avoidance learning in mice at dose 5.0 mg/kg; assay type: functional, organism-based; parameters: dose 5 mg/kg; procedure, shortened: as §1
Mus musculus [4] = assay: Retention for passive avoidance learning in mice at dose 1.25 mg/kg; assay type: functional, organism-based; parameters: dose 1.25 mg/kg; procedure, shortened: as §1
Mus musculus [5] = assay: Retention for passive avoidance learning in mice at dose 2.5 mg/kg; assay type: functional, organism-based; parameters: dose 2.5 mg/kg; procedure, shortened: as §1
Mus musculus [6] = assay: Compound was tested for cognitive activity by measuring retention for passive avoidance learning in mice at dose 1.25 mg/kg; assay type: functional, organism-based; parameters: dose 1.25 mg/kg
Procedure, shortened: (§2)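 Male CF-1 mice (19–21 g at shipment), 20 per dose group, each used once. Given ip an aqueous solution or methocel suspension 1 h before footshock training, with a saline group run alongside. Retention test: mouse placed on an outer shelf of the box; entering within 60 s scored as not retained. Value is percent retention. Days with control retention outside 65–75% were discarded.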

Mus musculus [7] = assay: Compound was tested for cognitive activity by measuring retention for passive avoidance learning in mice at dose 2.5 mg/kg; assay type: functional, organism-based; parameters: dose 2.5 mg/kg; procedure, shortened: as §2
Mus musculus [8] = assay: (§3) Compound was tested for cognitive activity by measuring retention for passive avoidance learning in mice at dose 0.63 mg/kg; assay type: functional, organism-based; parameters: dose 0.63 mg/kg; procedure, shortened: as §2
Mus musculus [9] = assay: Compound was tested for cognitive activity by measuring retention for passive avoidance learning in mice at dose 0.32 mg/kg; assay type: functional, organism-based; parameters: dose 0.32 mg/kg; procedure, shortened: as §2
Mus musculus [10] = assay: Compound was tested for cognitive activity by measuring retention for passive avoidance learning in mice at dose 0.15 mg/kg; assay type: functional, organism-based; parameters: dose 0.15 mg/kg; procedure, shortened: as §2
Mus musculus [11] = species: Mus musculus
Mus musculus [12] = assay: Retention for passive avoidance learning in mice at dose 5 mg/kg; assay type: functional, organism-based; parameters: dose 5 mg/kg; procedure, shortened: as §1
Mus musculus [13] = assay: Compound was tested for cognitive activity by measuring retention for passive avoidance learning in mice at dose 10 mg/kg; assay type: functional, organism-based; parameters: dose 10 mg/kg; procedure, shortened: as §2
Mus musculus [14] = assay: as §3; assay type: functional, organism-based; parameters: dose 0.63 mg/kg; procedure, shortened: as §1; remark: listed apart in the source
Mus musculus [15] = assay: Compound was tested for lethality in mice at a dose 80 mg/kg intraperitoneally; L denotes lethal at this dose; assay type: functional, organism-based; parameters: dose 80 mg/kg
Procedure, shortened: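 Male CF-1 mice, 20 per group, were given the agent i.p. as an aqueous solution or methocel suspension 1 h before passive-avoidance training. The table entry L marks a dose that killed the animals.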

Mus musculus [16] = assay: Compound was tested for cognitive activity by measuring retention for passive avoidance learning in mice at dose 40 mg/kg; assay type: functional, organism-based; parameters: dose 40 mg/kg; procedure, shortened: as §1
Mus musculus [17] = assay: Compound was tested for cognitive activity by measuring retention for passive avoidance learning in mice at dose 20 mg/kg; assay type: functional, organism-based; parameters: dose 20 mg/kg; procedure, shortened: as §1
Mus musculus [18] = assay: Compound was tested for cognitive activity by measuring retention for passive avoidance learning in mice at dose 20 mg/kg i; assay type: functional, organism-based; parameters: dose 20 mg/kg; procedure, shortened: as §2
Mus musculus [19] = species: Mus musculus; remark: listed apart in the source
Mus musculus [20] = species: Mus musculus; remark: listed apart in the source

SMILES | Retention (Mus musculus [1]) [%] | Retention (Mus musculus [2]) [%] | Retention (Mus musculus [3]) [%] | Retention (Mus musculus [4]) [%] | Retention (Mus musculus [5]) [%] | further results
Cc1ccncc1Oc1ccccc1 | 85 | 15 | 75 |  |  | 
CC(N)Cc1ccccc1 (stereo not drawn) |  |  |  | 70 | 75 | 
C[C@H](N)Cc1ccccc1 |  |  |  |  |  | Retention (Mus musculus [6]): 60%; Retention (Mus musculus [7]): 65%; Retention (Mus musculus [8]): 100%; Retention (Mus musculus [9]): 80%; Retention (Mus musculus [10]): 45%
N[C@@H]1C[C@H]1c1ccccc1.N[C@H]1C[C@@H]1c1ccccc1 | 55 |  |  |  |  | Retention (Mus musculus [11]): Lethal at this dose; Retention (Mus musculus [12]): 75%; Retention (Mus musculus [13]): 80%
c1ccc(Sc2cccnc2)cc1 | 85 | 85 | 80 |  |  | 
Cc1ncccc1Oc1ccccc1N | 45 | 40 | 65 |  |  | 
Fc1ccc(Oc2cccnc2)cc1 | 80 | 50 | 95 | 60 | 85 | Retention (Mus musculus [14]): 35%
C1CCc2nnnn2CC1 | 80 |  |  |  |  | Retention (Mus musculus [12]): 80%; Retention (Mus musculus [15]): Lethal at this dose; Retention (Mus musculus [16]): 80%; Retention (Mus musculus [13]): 65%
CN1C(=O)CN=C(c2ccccc2)c2cc(Cl)ccc21 |  |  |  | 53 | 40 | Retention (Mus musculus [12]): 41%
Nc1ccccc1Oc1cccnc1 | 65 | 55 | 80 |  | 70 | 
CN(C)CCCN1c2ccccc2CCc2ccccc21 | 77 |  |  |  |  | Retention (Mus musculus [12]): 65%; Retention (Mus musculus [16]): 72%; Retention (Mus musculus [13]): 80%
Brc1ccccc1Oc1cccnc1 |  |  | 65 |  |  | Retention (Mus musculus [17]): 50%
NC1=NC(=O)C(c2ccccc2)O1 (stereo not drawn) | 83 | 77 |  |  |  | Retention (Mus musculus [12]): 30%; Retention (Mus musculus [16]): 83%; Retention (Mus musculus [13]): 70%
[Cl-].[Li+] |  | 38 |  | 84 | 70 | Retention (Mus musculus [12]): 0%; Retention (Mus musculus [8]): 60%; Retention (Mus musculus [16]): 23%; Retention (Mus musculus [13]): 31%
CCOc1ccccc1Oc1cccnc1 | 70 | 65 | 70 |  |  | 
O=c1[nH]c2ccccc2n1C1CCN(CCCC(c2ccc(F)cc2)c2ccc(F)cc2)CC1 |  |  |  |  |  | Retention (Mus musculus [8]): 27%; Retention (Mus musculus [9]): 40%; Retention (Mus musculus [10]): 43%
[O-][n+]1cccc(Oc2ccc[n+]([O-])c2)c1 | 90 | 60 | 90 | 75 | 60 | Retention (Mus musculus [14]): 65%
Cc1cncc(Oc2ccccc2)c1 | 80 | 45 | 70 |  |  | 
Cc1ncccc1Oc1ccccc1[N+](=O)[O-] | 70 | 35 | 85 | 70 | 70 | 
O=C1NC(=O)C(c2ccccc2)(c2ccccc2)N1 |  | 15 |  | 85 | 75 | Retention (Mus musculus [12]): 90%; Retention (Mus musculus [18]): 55%; Retention (Mus musculus [16]): 50%; Retention (Mus musculus [13]): 43%
COc1ccc(Oc2cccnc2)cc1 | 75 | 35 | 78 |  |  | 
c1ccc(Oc2ccccn2)cc1 | 50 | 30 | 65 |  |  | 
FC(F)(F)c1cccc(Oc2cccnc2)c1 | 55 |  | 30 |  |  | 
Clc1ccccc1Oc1cccnc1 | 80 | 40 | 95 | 45 | 40 | Retention (Mus musculus [14]): 60%

SMILES | Retention (Mus musculus [1]) [%] | Retention (Mus musculus [2]) [%] | Retention (Mus musculus [3]) [%] | Retention (Mus musculus [4]) [%] | Retention (Mus musculus [5]) [%] | further results
CCCC(C)C1(CC)C(=O)NC(=O)NC1=O (stereo not drawn) |  |  |  | 40 | 7 | Retention (Mus musculus [8]): 23%
CN1CCC[C@H]1c1cccnc1 |  |  |  |  | 27 | Retention (Mus musculus [19]): Lethal; Retention (Mus musculus [6]): 53%; Retention (Mus musculus [8]): 75%; Retention (Mus musculus [9]): 70%
CNC(=O)Oc1ccc2c(c1)[C@]1(C)CCN(C)[C@@H]1N2C |  |  |  |  |  | Retention (Mus musculus [20]): Lethal; Retention (Mus musculus [9]): 35%; Retention (Mus musculus [10]): 45%
COC(=O)C(c1ccccc1)C1CCCCN1 (stereo not drawn) | 87 |  |  | 50 | 50 | Retention (Mus musculus [12]): 90%; Retention (Mus musculus [13]): 65%
c1ccc(Oc2ccncc2)cc1 | 65 | 0 | 70 |  |  | 
COc1cccc(Oc2cccnc2)c1 | 55 | 20 | 55 |  |  | 
COC(=O)c1cccc(Oc2cccnc2)c1 | 60 | 55 | 70 |  |  | 
COc1cc2c(cc1OC)C1CC(=O)C(CC(C)C)CN1CC2 (stereo not drawn) |  |  |  | 59 | 63 | Retention (Mus musculus [12]): 33%
CN(C)CCCN1c2ccccc2Sc2ccc(Cl)cc21 |  |  |  | 70 | 70 | Retention (Mus musculus [12]): 20%
Clc1cccc(Oc2cccnc2)c1 | 60 | 0 | 60 |  |  | 
c1cncc(Oc2cccnc2)c1 | 100 | 55 | 85 |  |  | 
[O-][n+]1cccc(Oc2ccccc2)c1 | 20 | 0 | 40 |  |  | 
O=C1C[C@@H]2OCC=C3CN4CC[C@]56c7ccccc7N1[C@H]5[C@H]2[C@H]3C[C@H]46 |  |  |  |  |  | Retention (Mus musculus [8]): 75%; Retention (Mus musculus [9]): 70%
c1ccc(Oc2cccnc2)cc1 | 70 | 35 | 100 | 90 | 90 | Retention (Mus musculus [14]): 65%
Fc1cccc(Oc2cccnc2)c1 | 55 | 55 | 90 | 75 | 75 | Retention (Mus musculus [14]): 65%
C=C(C)[C@@H]1[C@H]2OC(=O)[C@@H]1[C@]1(O)C[C@H]3OC34C(=O)O[C@H]2[C@@]41C.CC(C)(O)[C@@H]1[C@H]2OC(=O)[C@@H]1[C@]1(O)C[C@H]3OC34C(=O)O[C@H]2[C@@]41C (stereo partly drawn) |  |  |  |  | 80 | Retention (Mus musculus [12]): 70%; Retention (Mus musculus [6]): 90%; Retention (Mus musculus [8]): 80%; Retention (Mus musculus [9]): 65%
CN1[C@@H]2C[C@@H](OC(=O)[C@H](CO)c3ccccc3)C[C@H]1[C@@H]1O[C@@H]12 |  |  |  |  |  | Retention (Mus musculus [6]): 35%; Retention (Mus musculus [8]): 30%; Retention (Mus musculus [9]): 65%; Retention (Mus musculus [10]): 65%
Cn1c(=O)c2c(ncn2C)n(C)c1=O |  | 0 |  | 87 | 37 | Retention (Mus musculus [12]): 37%; Retention (Mus musculus [8]): 70%; Retention (Mus musculus [16]): 3%; Retention (Mus musculus [13]): 3%
Clc1ccc(Oc2cccnc2)cc1 | 30 | 65 | 80 | 65 | 70 | Retention (Mus musculus [14]): 55%
O=[N+]([O-])c1ccccc1Oc1cccnc1 | 90 | 50 | 60 |  |  | 
[O-][n+]1cccc(Oc2cccnc2)c1 | 85 | 85 | 85 | 45 | 65 | Retention (Mus musculus [14]): 60%
CCC1(C)CC(=O)NC1=O (stereo not drawn) |  | 95 |  |  |  | Retention (Mus musculus [18]): 90%; Retention (Mus musculus [16]): 70%; Retention (Mus musculus [13]): 63%
Brc1ccc(Oc2cccnc2)cc1 | 70 | 85 | 90 | 75 | 70 | Retention (Mus musculus [14]): 75%
Fc1ccccc1Oc1cccnc1 | 85 | 50 | 90 | 65 | 80 | Retention (Mus musculus [14]): 60%
